# Laboratory results taken from ChEMBL document CHEMBL5724801, “EUbOPEN Chemogenomics Library - Multiplex” (2024).
# Several values for one entry are separate records, joined by “and”; a condition that tells them apart may be missing. Identical values can stand only once.
# System: HEK-293T
# Experiment: Multiplex assay against HEK293T
# Type: toxicity, cell-based
# Conditions: human
# Procedure, shortened: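 Hoechst33342, BioTracker Green Microtubule Cytoskeleton Dye, MitoTracker Red and Annexin V Alexa Fluor 680 were added to live cells at seeding, and imaging on a CQ1 microscope at 37°C and 5% CO2 followed compound addition. Gating by CellPathfinder machine learning separated cells into Hoechst high-intensity objects or normal cells, then normal cells into healthy, pyknosed or fragmented nuclei, then pyknosed cells into mitotic or apoptotic. Per cents of healthy-nucleus cells are reported for the tubulin, mitochondrial-mass and membrane-permeability phenotypes.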
# [1] = 12 h, 1 µM, compound concentration 1 uM
# [2] = 12 h, 10 µM, compound concentration 10 uM
# [3] = 24 h, 1 µM, compound concentration 1 uM
# [4] = 24 h, 10 µM, compound concentration 10 uM
# [5] = 48 h, 1 µM, compound concentration 1 uM
# [6] = 48 h, 10 µM, compound concentration 10 uM
compound,measurement,setting,value
CC(N)C1CCC(C(=O)Nc2ccncc2)CC1 (centres undefined),Population Apoptotic (%),[1],7.48% and 4.2%
same,Population Fragmented Nuclei (%),[1],1.19% and 1.23%
same,Population Healthy Nuclei (%),[1],63.72% and 25.31%
same,Population Hoechst High Intensity Objects (%),[1],0.48% and 0%
same,Population Membrane Permeable-Phenotype (%),[1],0%
same,Population Mitotic Cells (%),[1],92.52% and 95.8%
same,Population Normal (%),[1],99.52% and 100%
same,Population Pyknosed Nuclei (%),[1],35.08% and 73.46%
same,Total Cell Count,[1],421 and 162
same,Population Fragmented Nuclei (%),[2],1.2% and 1.9%
same,Population Healthy Nuclei (%),[2],60.28% and 29.75%
same,Population Hoechst High Intensity Objects (%),[2],0%
same,Population Membrane Permeable-Phenotype (%),[2],0.99% and 4.26%
same,Population Mitochondria Different-Phenotype (%),[2],27.81% and 17.02%
same,Population Mitotic Cells (%),[2],96.37% and 83.33%
same,Population Normal (%),[2],100%
same,Population Pyknosed Nuclei (%),[2],38.52% and 68.35%
same,Population Apoptotic (%),[3],2.15% and 8.97%
same,Population Fragmented Nuclei (%),[3],1.77% and 1.69%
same,Population Healthy Nuclei (%),[3],83.28% and 54.49%
same,Population Hoechst High Intensity Objects (%),[3],0.16% and 1.11%
same,Population Membrane Permeable-Phenotype (%),[3],0.97% and 3.09%
same,Population Mitochondria Different-Phenotype (%),[3],6.76% and 5.15%
same,Population Mitotic Cells (%),[3],97.85% and 91.03%
same,Population Normal (%),[3],99.84% and 98.89%
same,Population Pyknosed Nuclei (%),[3],14.95% and 43.82%
same,Population Tubulin-Different-Phenotype (%),[3],6.56% and 4.12%
same,Population Apoptotic (%),[4],4.95% and 13.95%
same,Population Fragmented Nuclei (%),[4],1.78% and 1.58%
same,Population Healthy Nuclei (%),[4],73.29% and 53.16%
same,Population Hoechst High Intensity Objects (%),[4],0% and 0.52%
same,Population Membrane Permeable-Phenotype (%),[4],0.19% and 2.97%
same,Population Mitochondria Different-Phenotype (%),[4],6.17% and 6.93%
same,Population Mitotic Cells (%),[4],95.05% and 86.05%
same,Population Normal (%),[4],100% and 99.48%
same,Population Pyknosed Nuclei (%),[4],24.93% and 45.26%
same,Population Tubulin-Different-Phenotype (%),[4],3.36% and 1.98%
same,Population Apoptotic (%),[5],7.52% and 3.77%
same,Population Fragmented Nuclei (%),[5],2.72% and 1.86%
same,Population Healthy Nuclei (%),[5],86.94% and 78.44%
same,Population Hoechst High Intensity Objects (%),[5],0% and 0.74%
same,Population Membrane Permeable-Phenotype (%),[5],3.76% and 2.84%
same,Population Mitochondria Different-Phenotype (%),[5],10.11% and 9.95%
same,Population Mitotic Cells (%),[5],92.48% and 96.23%
same,Population Normal (%),[5],100% and 99.26%
same,Population Pyknosed Nuclei (%),[5],10.34% and 19.7%
same,Population Fragmented Nuclei (%),[6],1.32% and 1.83%
same,Population Healthy Nuclei (%),[6],88.05% and 71.1%
same,Population Hoechst High Intensity Objects (%),[6],0% and 0.91%
same,Population Membrane Permeable-Phenotype (%),[6],2.25% and 0.65%
same,Population Mitochondria Different-Phenotype (%),[6],9.07% and 6.45%
same,Population Mitotic Cells (%),[6],96.89% and 81.36%
same,Population Normal (%),[6],100% and 99.09%
same,Population Pyknosed Nuclei (%),[6],10.63% and 27.06%
same,Population Tubulin-Different-Phenotype (%),[6],0.3% and 9.68%
"CCCn1c(=O)c2[nH]c(C3CCCC3)nc2n(CCC)c1=O [1,3-DIPROPYL-8-CYCLOPENTYLXANTHINE [DPCPX]]",Population Apoptotic (%),[1],35% and 54%
same,Population Fragmented Nuclei (%),[1],7% and 3%
same,Population Healthy Nuclei (%),[1],79% and 81%
same,Population Hoechst High Intensity Objects (%),[1],6% and 3%
same,Population Membrane Permeable-Phenotype (%),[1],0%
same,Population Mitochondria Different-Phenotype (%),[1],44% and 52%
same,Population Mitotic Cells (%),[1],64% and 45%
same,Population Normal (%),[1],93% and 96%
same,Population Pyknosed Nuclei (%),[1],12% and 14%
same,Population Tubulin-Different-Phenotype (%),[1],32% and 15%
same,Total Cell Count,[1],443 and 361
same,Population Apoptotic (%),[2],60% and 54%
same,Population Fragmented Nuclei (%),[2],12% and 7%
same,Population Healthy Nuclei (%),[2],68% and 75%
same,Population Membrane Permeable-Phenotype (%),[2],0%
same,Population Mitochondria Different-Phenotype (%),[2],58% and 68%
same,Population Mitotic Cells (%),[2],39% and 45%
same,Population Normal (%),[2],94% and 81%
same,Population Pyknosed Nuclei (%),[2],19% and 16%
same,Population Tubulin-Different-Phenotype (%),[2],51% and 45%
same,Total Cell Count,[2],295 and 337
same,Population Apoptotic (%),[3],26% and 28%
same,Population Fragmented Nuclei (%),[3],8% and 7%
same,Population Healthy Nuclei (%),[3],78% and 82%
same,Population Hoechst High Intensity Objects (%),[3],4% and 3%
same,Population Membrane Permeable-Phenotype (%),[3],1% and 0%
same,Population Mitochondria Different-Phenotype (%),[3],25% and 45%
same,Population Mitotic Cells (%),[3],73% and 71%
same,Population Normal (%),[3],95% and 96%
same,Population Pyknosed Nuclei (%),[3],13% and 10%
same,Population Tubulin-Different-Phenotype (%),[3],20% and 19%
same,Total Cell Count,[3],610 and 403
same,Population Apoptotic (%),[4],50% and 41%
same,Population Fragmented Nuclei (%),[4],8% and 7%
same,Population Healthy Nuclei (%),[4],76% and 79%
same,Population Membrane Permeable-Phenotype (%),[4],0%
same,Population Mitochondria Different-Phenotype (%),[4],43% and 55%
same,Population Mitotic Cells (%),[4],50% and 58%
same,Population Normal (%),[4],95% and 84%
same,Population Pyknosed Nuclei (%),[4],14% and 13%
same,Population Tubulin-Different-Phenotype (%),[4],40% and 31%
same,Total Cell Count,[4],379 and 411
same,Population Apoptotic (%),[5],33% and 39%
same,Population Fragmented Nuclei (%),[5],11% and 14%
same,Population Healthy Nuclei (%),[5],81% and 80%
same,Population Hoechst High Intensity Objects (%),[5],1% and 3%
same,Population Membrane Permeable-Phenotype (%),[5],1% and 0%
same,Population Mitochondria Different-Phenotype (%),[5],17% and 22%
same,Population Mitotic Cells (%),[5],66% and 60%
same,Population Normal (%),[5],98% and 96%
same,Population Pyknosed Nuclei (%),[5],7% and 5%
same,Population Tubulin-Different-Phenotype (%),[5],17% and 13%
same,Total Cell Count,[5],957 and 593
same,Population Apoptotic (%),[6],29% and 45%
same,Population Fragmented Nuclei (%),[6],14%
same,Population Healthy Nuclei (%),[6],76% and 75%
same,Population Hoechst High Intensity Objects (%),[6],3% and 7%
same,Population Membrane Permeable-Phenotype (%),[6],1% and 0%
same,Population Mitochondria Different-Phenotype (%),[6],37% and 36%
same,Population Mitotic Cells (%),[6],70% and 54%
same,Population Normal (%),[6],96% and 92%
same,Population Pyknosed Nuclei (%),[6],8% and 10%
same,Population Tubulin-Different-Phenotype (%),[6],30% and 23%
same,Total Cell Count,[6],511 and 516
